The results in this text go back to ChEMBL document CHEMBL4765255, “Design and synthesis of Imidazo[1,2-b]pyridazine IRAK4 inhibitors for the treatment of mutant MYD88 L265P diffuse large B-cell lymphoma” (Eur J Med Chem, 2020).

The source made the active and inactive calls.

In experiment [1] the target is T1, Interleukin-1 receptor-associated kinase 4 (Homo sapiens, UniProt Q9NWZ3).
T1 sequence (Q9NWZ3 whole entry): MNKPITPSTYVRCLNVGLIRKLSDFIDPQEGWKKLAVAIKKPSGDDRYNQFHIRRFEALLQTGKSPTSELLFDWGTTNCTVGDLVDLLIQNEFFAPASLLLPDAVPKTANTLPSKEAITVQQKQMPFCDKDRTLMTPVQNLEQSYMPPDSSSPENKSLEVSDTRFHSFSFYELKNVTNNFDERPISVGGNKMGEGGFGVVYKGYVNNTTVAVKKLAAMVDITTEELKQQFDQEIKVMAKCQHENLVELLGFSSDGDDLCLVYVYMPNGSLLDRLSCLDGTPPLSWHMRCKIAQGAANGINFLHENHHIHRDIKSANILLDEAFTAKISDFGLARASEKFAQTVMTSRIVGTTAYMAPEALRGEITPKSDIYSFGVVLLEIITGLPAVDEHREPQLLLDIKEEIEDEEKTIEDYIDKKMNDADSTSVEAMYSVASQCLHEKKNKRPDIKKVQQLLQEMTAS
Description: Inhibition of recombinant human His-tagged full length IRAK4 expressed in baculovirus expression system using Ser/Thr07 peptide as substrate incubated for 1 hr by Z'lyte assay.

The subject of another experiment is OCI-Ly10. In words: Cytotoxicity against human OCILY10 cells harboring MYD88 L265P mutant assessed as reduction in cell viability incubated for 72 hrs by CCK-8 assay. To be noted: OCI-Ly10, 72 h. It counts as functional, cell-based.
Experiment [2] has as its system TMD8. Description: Cytotoxicity against human TMD8 cells harboring MYD88 L265P mutant assessed as reduction in cell viability incubated for 72 hrs by CCK-8 assay. Type of experiment: functional, cell-based. To be noted: TMD8, 72 h.
For another experiment, the system named is Ramos. In words: Cytotoxicity against human Ramos cells harboring MYD88 assessed as reduction in cell viability incubated for 72 hrs by CCK-8 assay. Type of experiment: functional, cell-based.
A further experiment deals with HT. Description: Cytotoxicity against human HT cells harboring MYD88 assessed as reduction in cell viability incubated for 72 hrs by CCK-8 assay. Type of experiment: functional, cell-based.
Experiment [3] addresses Receptor-type tyrosine-protein kinase FLT3 (Homo sapiens) (UniProt P36888). In words: Inhibition of FLT3 (unknown origin) at 0.1 uM incubated for 1 hr by ELISA relative to control. The gist of the method: (§1)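 Part of a 20-kinase panel tested at 0.1 μM compound. Kinase inhibition measured by ELISA following previously described protocols.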
Experiment [4] has as its system Receptor-type tyrosine-protein kinase FLT3 (Homo sapiens), P36888 [UNDEFINED MUTATION]. In words: Inhibition of FLT3-ITD mutant (unknown origin) at 0.1 uM incubated for 1 hr by ELISA relative to control. The procedure, abridged:
as §1

Experiment [5] has as its target Mast/stem cell growth factor receptor Kit (Homo sapiens) (UniProt P10721). In words: Inhibition of c-Kit (unknown origin) at 0.1 uM incubated for 1 hr by ELISA relative to control. The procedure, abridged: as §1
Experiment [6] deals with T2, Interleukin-1 receptor-associated kinase 4 (Homo sapiens) (UniProt Q9NWZ3).
T2 sequence (whole entry): T1 sequence (Q9NWZ3 whole entry)
In words: Inhibition of IRAK4 in human OCILY10 cells assessed as decrease in IRAK4 Thr345/Ser346 phosphorylation incubated for 2 hrs by Western blot analysis. It counts as cell-based. To be noted: dose 0.3-10 µM. The procedure, abridged: (§2)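 OCI-LY10 or TMD8 cells, about 2×10^6 per well, treated with compound or DMSO for 2 h. Cells washed twice with PBS, lysed, then Western blotted for p-IRAK4 (Thr-345/Ser-346), p-IKKβ and p-p65. Bands quantified densitometrically; significance thresholds p<0.05, 0.01, 0.001.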

Experiment [7] deals with T2, Interleukin-1 receptor-associated kinase 4 (Homo sapiens). In words: Inhibition of IRAK4 in human OCI-LY10 cells assessed as decrease in IKKbeta phosphorylation at 0.3 to 10 uM incubated for 2 hrs by Western blot analysis. Type of experiment: cell-based. Particulars: OCILY10, dose 0.3-10 µM. The gist of the method:
as §2

Experiment [8] has the same target. In words: Inhibition of IRAK4 in human OCI-LY10 cells assessed as decrease in NF-kappaB phosphorylation at 0.3 to 10 uM incubated for 2 hrs by Western blot analysis. It counts as cell-based. Particulars: OCILY10, dose 0.3-10 µM. The gist of the method: as §2
For experiment [9] the target is unchanged. Description: Inhibition of IRAK4 in human TMD8 cells assessed as decrease in IRAK4 Thr345/Ser346 phosphorylation incubated for 2 hrs by Western blot analysis. Type of experiment: cell-based. Particulars: dose 0.3-10 µM. The gist of the method: as §2
For experiment [10] the target is unchanged. In words: Inhibition of IRAK4 in human TMD8 cells assessed as decrease in IKKbeta phosphorylation at 0.3 to 10 uM incubated for 2 hrs by Western blot analysis. Type of experiment: cell-based. To be noted: dose 0.3-10 µM. The gist of the method: as §2
For experiment [11] the target is unchanged. In words: Inhibition of IRAK4 in human TMD8 cells assessed as decrease in NF-kappaB phosphorylation at 0.3 to 10 uM incubated for 2 hrs by Western blot analysis. It counts as cell-based. To be noted: dose 0.3-10 µM. The gist of the method:
as §2

The subject of experiment [12] is TMD8. Description: Cytotoxicity against human TMD8 cells harboring MYD88 L265P mutant assessed as combination index at 0.3 uM in presence of ibrutinib incubated for 72 hrs by CCK-8 assay. Type of experiment: functional. The gist of the method:
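TMD8 cells (RPMI1640, 10% FBS, penicillin–streptomycin, 0.05 mM 2-mercaptoethanol, 37 °C, 5% CO2), seeded at 10000-12000 cells/well, exposed to ibrutinib plus IRAK4 inhibitor at varied concentrations for 72 h. Viability read by CCK-8; combination index computed with CalcuSyn, CI below 1 taken as synergy.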

Chain of Mast/stem cell growth factor receptor Kit (Homo sapiens) (P10721 whole entry): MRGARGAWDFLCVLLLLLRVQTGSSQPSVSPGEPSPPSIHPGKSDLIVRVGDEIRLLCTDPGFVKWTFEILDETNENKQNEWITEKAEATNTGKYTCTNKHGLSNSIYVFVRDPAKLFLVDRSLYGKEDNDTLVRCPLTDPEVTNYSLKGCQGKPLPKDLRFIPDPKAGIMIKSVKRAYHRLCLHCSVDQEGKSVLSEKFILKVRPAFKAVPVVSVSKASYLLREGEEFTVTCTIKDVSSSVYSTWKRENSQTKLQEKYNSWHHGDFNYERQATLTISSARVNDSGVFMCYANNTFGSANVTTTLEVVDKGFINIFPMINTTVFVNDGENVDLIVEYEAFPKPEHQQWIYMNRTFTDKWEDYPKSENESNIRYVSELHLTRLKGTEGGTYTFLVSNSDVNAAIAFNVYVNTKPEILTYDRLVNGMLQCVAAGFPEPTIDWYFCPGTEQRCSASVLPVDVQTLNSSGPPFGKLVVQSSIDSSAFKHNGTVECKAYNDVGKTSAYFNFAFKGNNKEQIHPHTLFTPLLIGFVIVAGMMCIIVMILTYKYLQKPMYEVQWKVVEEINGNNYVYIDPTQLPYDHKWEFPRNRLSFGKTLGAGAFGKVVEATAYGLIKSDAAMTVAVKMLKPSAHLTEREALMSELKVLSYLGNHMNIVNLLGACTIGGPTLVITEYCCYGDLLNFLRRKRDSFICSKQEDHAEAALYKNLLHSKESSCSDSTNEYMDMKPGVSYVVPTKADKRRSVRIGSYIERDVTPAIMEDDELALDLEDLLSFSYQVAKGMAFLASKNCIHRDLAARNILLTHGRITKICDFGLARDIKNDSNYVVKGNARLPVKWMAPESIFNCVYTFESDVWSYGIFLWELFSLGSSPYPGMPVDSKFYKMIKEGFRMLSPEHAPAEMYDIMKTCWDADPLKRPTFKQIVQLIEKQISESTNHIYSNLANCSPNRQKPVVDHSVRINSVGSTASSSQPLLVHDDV
Chain of Receptor-type tyrosine-protein kinase FLT3 (Homo sapiens), P36888 [UNDEFINED MUTATION] (P36888 whole entry, looked up, change not shown): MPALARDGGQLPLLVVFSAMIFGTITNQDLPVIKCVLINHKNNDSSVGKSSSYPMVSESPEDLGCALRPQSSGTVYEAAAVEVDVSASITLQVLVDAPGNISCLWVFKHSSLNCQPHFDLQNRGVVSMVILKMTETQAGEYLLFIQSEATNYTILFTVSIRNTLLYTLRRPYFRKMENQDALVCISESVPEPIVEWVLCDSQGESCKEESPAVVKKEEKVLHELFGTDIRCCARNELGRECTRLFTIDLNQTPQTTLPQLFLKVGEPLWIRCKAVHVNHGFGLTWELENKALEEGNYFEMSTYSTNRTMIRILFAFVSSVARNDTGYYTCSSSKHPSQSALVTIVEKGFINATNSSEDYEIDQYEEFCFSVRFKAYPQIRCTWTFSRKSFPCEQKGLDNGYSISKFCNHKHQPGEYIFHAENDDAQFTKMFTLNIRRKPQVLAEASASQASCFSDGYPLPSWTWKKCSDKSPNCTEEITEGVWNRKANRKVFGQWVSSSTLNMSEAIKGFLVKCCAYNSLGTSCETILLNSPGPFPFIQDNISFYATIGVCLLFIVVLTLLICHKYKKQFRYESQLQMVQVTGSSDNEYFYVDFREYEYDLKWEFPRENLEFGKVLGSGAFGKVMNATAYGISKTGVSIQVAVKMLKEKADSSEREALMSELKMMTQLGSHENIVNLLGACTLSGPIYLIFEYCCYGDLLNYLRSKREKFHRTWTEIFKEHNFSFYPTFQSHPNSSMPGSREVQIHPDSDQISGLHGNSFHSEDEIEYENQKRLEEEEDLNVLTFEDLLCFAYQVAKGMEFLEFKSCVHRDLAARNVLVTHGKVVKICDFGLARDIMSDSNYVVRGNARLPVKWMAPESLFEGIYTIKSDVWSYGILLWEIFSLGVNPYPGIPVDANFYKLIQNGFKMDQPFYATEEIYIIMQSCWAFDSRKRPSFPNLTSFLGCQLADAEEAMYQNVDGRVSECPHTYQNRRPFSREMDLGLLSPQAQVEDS
Chain of Receptor-type tyrosine-protein kinase FLT3 (Homo sapiens) (P36888 whole entry): as the sequence (P36888 whole entry, looked up, change not shown) above

On to `Cn1cc(NC(=O)c2cnn3ccc(N4CCC[C@@H](N)C4)nc23)c(C(F)F)n1`, for which the IC50 in experiment [1] came out at 0.0093 µM; in the experiment on OCI-Ly10, 5.5 µM; in the experiment with TMD8 [2], 7.3 µM; in the experiment on Ramos, 19 µM; with HT, 29.2 µM.

Take `Cn1cc(NC(=O)c2cnc3ccc(N[C@@H]4CCCNC4)nn23)c(C#N)n1`: the IC50 in experiment [1] was 0.0408 µM; in the experiment on OCI-Ly10 it was 5.8 µM; in the experiment on TMD8 [2], 14.8 µM; in the experiment on Ramos, 28.8 µM; with HT it was over 50 µM.

As for `Cc1nc2ccc(N[C@@H]3CCCNC3)nn2c1C(=O)Nc1cn(C)nc1C(F)F`, the half-maximal inhibitory concentration (IC50) in [1] is over 1 µM.

For `Cn1cc(NC(=O)c2cnc3ccc(N4CC[C@@H](N)C4)nn23)c(C(F)F)n1`, the IC50 in experiment [1] was over 1 µM.

As to `Cn1cc(NC(=O)c2cnc3ccc(N[C@@H]4CCCNC4)nn23)c(C(F)F)n1`, the IC50 in experiment [1] is 0.0013 µM; in the experiment with OCI-Ly10, 0.7 µM; with TMD8 [2] it was 1.2 µM; in the experiment on Ramos, 11.4 µM; in the experiment on HT, 40.1 µM. For the same molecule, the inhibition was over 50% in [3]; over 50% in experiment [4]; over 50% in [5]; “Dose-dependent effect” in [6]; “Dose-dependent effect” in [9]. The inhibition entry in experiment [7], in experiment [8], in experiment [10] and in experiment [11] was “Active” in each case. Also, in the experiment with TMD8 [12], the CI was determined as 0.13.

Regarding `Cn1cc(NC(=O)c2ncn3ccc(N4CCC[C@@H](N)C4)nc23)c(C(F)F)n1`, the IC50 in experiment [1] was over 1 µM; with OCI-Ly10, over 50 µM; in the experiment with TMD8 [2], over 50 µM; with Ramos it was over 50 µM; in the experiment on HT, over 50 µM.

With `CN(c1ccc2ncc(C(=O)Nc3cn(C)nc3C(F)F)n2n1)[C@@H]1CCCNC1`, in experiment [1], the IC50 is over 1 µM.

Consider `Cn1cc(NC(=O)c2cnc3ccc(N[C@H]4CCCNC4)nn23)c(C(F)F)n1`, for which the IC50 in experiment [1] was 0.0362 µM; with OCI-Ly10, 22.3 µM; in the experiment with TMD8 [2], 22.3 µM; with Ramos, over 50 µM; in the experiment on HT it was over 50 µM.

Regarding `Cn1cc(NC(=O)c2cnc3ccc(N4CCC(N)CC4)nn23)c(C(F)F)n1`, the IC50 in experiment [1] is 0.0803 µM.

With `Cc1nn2ccc(N[C@@H]3CCCNC3)nc2c1C(=O)Nc1cn(C)nc1C(F)F`, the IC50 in [1] is over 1 µM.

Consider `CC(C)n1cc(NC(=O)c2cnc3ccc(N[C@@H]4CCCNC4)nn23)c(C(F)(F)F)n1`, for which, in experiment [1], the IC50 turned out to be 0.077 µM.

As to `Cn1cc(NC(=O)c2cnc3ccc(NCCN)nn23)c(C(F)F)n1`, the IC50 in experiment [1] is 0.0175 µM; in the experiment on OCI-Ly10, 8.8 µM; with TMD8 [2] it was 17.7 µM; in the experiment with Ramos, over 50 µM; in the experiment with HT it was over 50 µM.

For the molecule `Cn1cc(NC(=O)c2cnc3ccc(N4CCC[C@@H](N)C4)nn23)c(C(F)F)n1`, the IC50 in experiment [1] is 0.0087 µM; in the experiment on OCI-Ly10, 10.7 µM; in the experiment on TMD8 [2], 17.8 µM; in the experiment on Ramos it was 44.3 µM; with HT it was 41.7 µM.

Take `CCn1cc(NC(=O)c2cnc3ccc(N[C@@H]4CCCNC4)nn23)c(C(F)(F)F)n1`: the IC50 was 0.0323 µM in experiment [1]; 3.6 µM in the experiment with OCI-Ly10; 6.1 µM in the experiment on TMD8 [2]; over 50 µM in the experiment on Ramos; over 50 µM in the experiment on HT.

Turning to `O=C(Nc1cn(C2CCOCC2)nc1C(F)(F)F)c1cnc2ccc(N[C@@H]3CCCNC3)nn12`, the IC50 is 0.0497 µM in experiment [1]; 10.5 µM in the experiment with OCI-Ly10; 11.1 µM in the experiment with TMD8 [2]; over 50 µM in the experiment with Ramos; over 50 µM with HT.

On to `Cn1cc(NC(=O)c2cnc3ccc(N[C@@H]4CCCCNC4)nn23)c(C(F)F)n1`, for which the IC50 in experiment [1] was found to be 0.009 µM; in the experiment on OCI-Ly10 it was 0.8 µM; in the experiment on TMD8 [2], 1.2 µM; in the experiment on Ramos it was 7.2 µM; in the experiment on HT, 35.9 µM.

Regarding `O=C(Nc1cn(C2CCNCC2)nc1C(F)(F)F)c1cnc2ccc(N[C@@H]3CCCNC3)nn12`, in experiment [1], the IC50 is 0.0522 µM.

For `Cn1cc(NC(=O)c2cnc3ccc(N[C@@H]4CCNC4)nn23)c(C(F)F)n1`, the concentration for half-maximal inhibition (IC50) in experiment [1] is 0.0077 µM; with OCI-Ly10 it was 3.6 µM; in the experiment with TMD8 [2], 8.3 µM; in the experiment on Ramos it was 45 µM; in the experiment with HT, over 50 µM.

With `Cn1cc(NC(=O)c2cnc3ccc(N[C@@H]4CCCNC4)nn23)c(C(F)(F)F)n1`, the IC50 in experiment [1] is 0.0235 µM; with OCI-Ly10, 2.8 µM; in the experiment with TMD8 [2], 5.9 µM; in the experiment on Ramos it was over 50 µM; with HT, over 50 µM.

Regarding `Cn1cc(NC(=O)c2cnc3ccc(N4CCNCC4)nn23)c(C(F)F)n1`, the IC50 in [1] turned out to be 0.0655 µM.

For the molecule `Cn1cc(NC(=O)c2cnc3ccc(N[C@@H]4CCCNC4)nn23)c(C(N)=O)n1`, the IC50 in experiment [1] is 0.0125 µM.

In the case of `Cc1nn(C)cc1NC(=O)c1cnc2ccc(N[C@@H]3CCCNC3)nn12`, the IC50 in experiment [1] is over 1 µM.
